In ChEMBL document CHEMBL3286335, “Synthesis of 2,3,6-trideoxy sugar triazole hybrids as potential new broad spectrum antimicrobial agents” (Eur J Med Chem, 2014):
Values after ≈ are worked out from the molar mass of the structure shown.

Assays:
Pseudomonas aeruginosa = assay: Antimicrobial activity against Pseudomonas aeruginosa ATCC BAA-427 after 24 hrs by microbroth dilution method; format: functional; conditions: ATCC BAA-427, 24 h
Procedure, shortened: (§1)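 Broth microdilution per NCCLS guidelines. Bacteria in Mueller-Hinton broth; fungi in MOPS-buffered RPMI 1640. Test compounds at 50-0.36 µg/mL, standard drugs over 32-0.0018 µg/mL. Inoculum 1-5 × 10^3 cells/mL, 35 °C in a moist chamber. A492 read at 24 h for bacteria, 48 h for C. albicans, 72 h for A. fumigatus, C. neoformans and S. schenckii, 96 h for T. mentagrophytes. MIC taken as 90% growth inhibition relative to growth control.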

[1] = test system: Trichophyton mentagrophytes; assay: Antimicrobial activity against Trichophyton mentagrophytes after 96 hrs by microbroth dilution method; format: functional; procedure, shortened: as §1
Klebsiella pneumoniae = assay: Antimicrobial activity against Klebsiella pneumoniae ATCC 27736 after 24 hrs by microbroth dilution method; format: functional; conditions: ATCC 27736, 24 h; procedure, shortened: as §1
Staphylococcus aureus [2] = assay: Antimicrobial activity against vancomycin-resistant Staphylococcus aureus after 24 hrs by microbroth dilution method; format: functional
Procedure, shortened: (§2)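 Microbroth dilution in Mueller Hinton broth, following NCCLS guidelines. Test compounds were run at 50-0.36 µg/mL against an initial inoculum of 1-5 × 10^3 cells/mL. Plates were incubated in a moist chamber at 35 °C, and absorbance at 492 nm was read after 24 h. MIC was taken as 90% growth inhibition relative to the growth control.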

Candida albicans = assay: Antimicrobial activity against Candida albicans after 48 hrs by microbroth dilution method; format: functional; procedure, shortened: as §1
Aspergillus fumigatus = assay: Antimicrobial activity against Aspergillus fumigatus after 72 hrs by microbroth dilution method; format: functional; procedure, shortened: as §1
Staphylococcus aureus [3] = assay: Antimicrobial activity against Staphylococcus aureus ATCC 25923 after 24 hrs by microbroth dilution method; format: functional; conditions: ATCC 25923, 24 h; procedure, shortened: as §1
Sporothrix schenckii = assay: Antimicrobial activity against Sporothrix schenckii after 72 hrs by microbroth dilution method; format: functional; procedure, shortened: as §1
Escherichia coli = assay: Antimicrobial activity against Escherichia coli ATCC 9637 after 24 hrs by microbroth dilution method; format: functional; conditions: ATCC 9637, 24 h; procedure, shortened: as §1
Cryptococcus neoformans = assay: Antimicrobial activity against Cryptococcus neoformans after 72 hrs by microbroth dilution method; format: functional; procedure, shortened: as §1
Staphylococcus aureus [4] = assay: Antimicrobial activity against methicillin-resistant Staphylococcus aureus after 24 hrs by microbroth dilution method; format: functional; procedure, shortened: as §2
L929 [5] = assay: Cytotoxicity against mouse L929 cells assessed as reduction in cell viability after 24 hrs by MTT assay; format: cell-based; conditions: l929, 24 h
Procedure, shortened: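 L929 fibroblasts in DMEM with 10% FBS at 37 °C, 5% CO2. Seeded at 1×10^3 cells per well, switched to serum-free DMEM at 90% confluency. Compounds from 1 mg/mL DMSO stocks tested at nine twofold dilutions for 24 h. MTT readout: viability = (A570−A630) sample / (A570−A630) control × 100.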

L929 [6] = assay: Cytotoxicity against mouse L929 cells assessed as change in morphology at MIC after 24 hrs using Giemsa staining by phase contrast microscopy; format: cell-based; conditions: l929, 24 h
Procedure, shortened: (§3)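 Mouse fibroblast L929 cells grown in DMEM with 10% FBS and antibiotic/antimycotic at 37 °C, 5% CO2. Medium switched to serum-free DMEM at 90% confluency, then compounds added (DMSO stocks) for 24 h. Cells fixed, stained with Giemsa for 30 min at 37 °C, washed with PBS, air dried and examined by phase-contrast microscopy.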

L929 [7] = assay: Cytotoxicity against mouse L929 cells assessed as change in morphology at 50 ug/ml after 24 hrs using Giemsa staining by phase contrast microscopy; format: cell-based; conditions: l929, 24 h; procedure, shortened: as §3

| Structure (SMILES) | MIC (Pseudomonas aeruginosa) [µg/mL] | MIC [1] [µg/mL] | MIC (Klebsiella pneumoniae) [µg/mL] | MIC (Staphylococcus aureus [2]) [µg/mL] | MIC (Candida albicans) [µg/mL] | MIC (Aspergillus fumigatus) [µg/mL] | MIC (Staphylococcus aureus [3]) [µg/mL] | MIC (Sporothrix schenckii) [µg/mL] | MIC (Escherichia coli) [µg/mL] | MIC (Cryptococcus neoformans) [µg/mL] | MIC (Staphylococcus aureus [4]) [µg/mL] | Activity (L929 [5]) | Activity (L929 [6]) | Activity (L929 [7]) |
| --- | --- | --- | --- | --- | --- | --- | --- | --- | --- | --- | --- | --- | --- | --- |
| CCCCCCCCc1cn(C[C@H]2O[C@H](OCCC(C)C)C=C[C@@H]2O)nn1 | > 50 | 50 (≈ 132 µM) | > 50 | > 50 | > 50 | > 50 | > 50 | > 50 | > 50 | 25 (≈ 65.9 µM) | > 50 | – | – | – |
| CC(C)CCO[C@@H]1C=CC(=O)[C@@H](Cn2cc(CCCCl)nn2)O1 | 50 (≈ 146 µM) | 50 (≈ 146 µM) | 3.12 (≈ 9.13 µM) | 6.25 (≈ 18.3 µM) | 25 (≈ 73.1 µM) | 50 (≈ 146 µM) | 1.56 (≈ 4.56 µM) | 12.5 (≈ 36.6 µM) | 50 (≈ 146 µM) | 50 (≈ 146 µM) | 6.25 (≈ 18.3 µM) | Dose-dependent effect | Non-toxic | Toxic |
| CC(C)CO[C@@H]1C=CC(=O)[C@@H](Cn2cc(CCCCl)nn2)O1 | > 50 | > 50 | 50 (≈ 153 µM) | > 50 | 50 (≈ 153 µM) | > 50 | 12.5 (≈ 38.1 µM) | 50 (≈ 153 µM) | > 50 | > 50 | > 50 | – | – | – |
| CCCCCc1cn(C[C@H]2O[C@H](OCCC(C)C)C=CC2=O)nn1 | > 50 | 3.12 (≈ 9.3 µM) | 3.12 (≈ 9.3 µM) | 6.25 (≈ 18.6 µM) | > 50 | > 50 | 3.12 (≈ 9.3 µM) | 12.5 (≈ 37.3 µM) | > 50 | > 50 | 6.25 (≈ 18.6 µM) | Dose-dependent effect | Non-toxic | Toxic |
| CCCCCCc1cn(C[C@H]2O[C@H](OCCC(C)C)C=CC2=O)nn1 | > 50 | 12.5 (≈ 35.8 µM) | 1.56 (≈ 4.46 µM) | 6.25 (≈ 17.9 µM) | > 50 | > 50 | 3.12 (≈ 8.93 µM) | 25 (≈ 71.5 µM) | > 50 | > 50 | 6.25 (≈ 17.9 µM) | Dose-dependent effect | Non-toxic | Toxic |
| CC(C)CCO[C@@H]1C=CC(=O)[C@@H](Cn2cc(CCCC=O)nn2)O1 | > 50 | 25 (≈ 74.5 µM) | 50 (≈ 149 µM) | > 50 | > 50 | > 50 | > 50 | 12.5 (≈ 37.3 µM) | > 50 | > 50 | > 50 | – | – | – |
| CC(C)CCO[C@@H]1C=CC(=O)[C@@H](Cn2cc(C=O)nn2)O1 | 50 (≈ 170 µM) | 3.12 (≈ 10.6 µM) | 50 (≈ 170 µM) | > 50 | > 50 | 25 (≈ 85.2 µM) | 50 (≈ 170 µM) | 25 (≈ 85.2 µM) | 50 (≈ 170 µM) | 50 (≈ 170 µM) | > 50 | Dose-dependent effect | Non-toxic | Toxic |
| CC(C)CCO[C@@H]1C=CC(=O)[C@@H](Cn2cc(CCCCOC(=O)C(C)(C)C)nn2)O1 | 50 (≈ 119 µM) | 25 (≈ 59.3 µM) | 12.5 (≈ 29.7 µM) | > 50 | > 50 | 25 (≈ 59.3 µM) | 12.5 (≈ 29.7 µM) | 12.5 (≈ 29.7 µM) | 50 (≈ 119 µM) | 50 (≈ 119 µM) | > 50 | – | – | – |
| CC(C)CCO[C@@H]1C=CC(=O)[C@@H](Cn2cc(CCBr)nn2)O1 | > 50 | 6.25 (≈ 16.8 µM) | 50 (≈ 134 µM) | > 50 | 12.5 (≈ 33.6 µM) | 50 (≈ 134 µM) | 12.5 (≈ 33.6 µM) | 25 (≈ 67.2 µM) | > 50 | 12.5 (≈ 33.6 µM) | > 50 | – | – | – |
| CC(C)CCO[C@@H]1C=CC(=O)[C@@H](Cn2cc(-c3ccccn3)nn2)O1 | > 50 | 12.5 (≈ 36.5 µM) | 6.25 (≈ 18.3 µM) | 12.5 (≈ 36.5 µM) | > 50 | > 50 | 6.25 (≈ 18.3 µM) | 25 (≈ 73 µM) | > 50 | > 50 | 12.5 (≈ 36.5 µM) | – | – | – |
| CC(C)CCO[C@@H]1C=CC(=O)[C@@H](Cn2cc(C3CCCC3)nn2)O1 | 50 (≈ 150 µM) | 50 (≈ 150 µM) | 50 (≈ 150 µM) | > 50 | 25 (≈ 75 µM) | 50 (≈ 150 µM) | 50 (≈ 150 µM) | 50 (≈ 150 µM) | 50 (≈ 150 µM) | 50 (≈ 150 µM) | > 50 | – | – | – |
| CC(C)CCO[C@@H]1C=CC(=O)[C@@H](Cn2cc(C3CC3)nn2)O1 | > 50 | 6.25 (≈ 20.5 µM) | > 50 | > 50 | 12.5 (≈ 40.9 µM) | > 50 | 6.25 (≈ 20.5 µM) | 12.5 (≈ 40.9 µM) | > 50 | 25 (≈ 81.9 µM) | > 50 | – | – | – |
